Columns and labels:
PC-3 = assay: Cytotoxicity against human PC3 cells assessed as cell growth inhibition after 48 hrs by MTT assay; assay type: functional, cell-based; details: PC-3, 48 h
Method in brief: (§1)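 Cells from ATCC; HL-60 grown in IMDM, PC-3 in RPMI 1640, HT29 in DMEM, each with 10% FBS and penicillin/streptomycin, 37 °C, 5% CO2. Cells incubated without or with compound at the indicated concentrations and times. Mitochondrial MTT reduction read at 570 nm on a plate reader. IC50 given as mean ± SD of at least three independent experiments.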

HT-29 = assay: Cytotoxicity against human HT-29 cells assessed as cell growth inhibition after 48 hrs by MTT assay; assay type: functional, cell-based; details: HT-29, 48 h; method in brief: as §1
HL-60 = assay: Cytotoxicity against human HL60 cells assessed as cell growth inhibition after 48 hrs by MTT assay; assay type: functional, cell-based; details: HL-60, 48 h; method in brief: as §1
[1] = Drug uptake in human HL60 cell membrane at 15 uM for 15 hrs by DBCO-488-based fluorescence confocal microscopy; assay type: ADME, cell membranes; details: hl-60, 15 h
Method in brief: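 HL-60 cells treated with azido-bearing compound (15 μM, 15 h); DMSO-diluted control. Cells fixed in 99% alcohol, permeabilized with 0.1% Triton X-100 in PBS for 15 min, then washed. Copper-free labeling with DBCO-488 (2 μM) plus 0.5 mg/mL BSA in PBS for 6 h. RedDot2 nuclear and CellBrite Blue membrane counterstains; imaged by confocal fluorescence microscopy.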

Structure (SMILES) | IC50 (PC-3) [µM] | IC50 (HT-29) [µM] | IC50 (HL-60) [µM] | Drug uptake [1]
CCCCCCCOC(=O)N[C@H]1[C@H](O[C@H]2CC[C@]3(C)[C@H]4CC=C5[C@@H]6CC(C)(C)CC[C@]6(C(=O)O)CC[C@@]5(C)[C@]4(C)CC[C@H]3C2(C)C)O[C@H](CO)[C@@H](O)[C@@H]1O | 15.4 | 21.7 | 0.76 | 
CC(=O)N[C@H]1[C@H](O[C@H]2CC[C@]3(C)[C@H]4CC=C5[C@@H]6CC(C)(C)CC[C@]6(C(=O)O)CC[C@@]5(C)[C@]4(C)CC[C@H]3C2(C)C)O[C@H](CO)[C@@H](O)[C@@H]1O | > 30 | > 30 | 10.3 | 
CCCCCCCCC(=O)N[C@H]1[C@H](O[C@H]2CC[C@]3(C)[C@H]4CC=C5[C@@H]6CC(C)(C)CC[C@]6(C(=O)O)CC[C@@]5(C)[C@]4(C)CC[C@H]3C2(C)C)O[C@H](CO)[C@@H](O)[C@@H]1O | 14.7 | 22.8 | 1.46 | 
CCCCCOC(=O)N[C@H]1[C@H](O[C@H]2CC[C@]3(C)[C@H]4CC=C5[C@@H]6CC(C)(C)CC[C@]6(C(=O)O)CC[C@@]5(C)[C@]4(C)CC[C@H]3C2(C)C)O[C@H](CO)[C@@H](O)[C@@H]1O | > 30 | > 30 | 1.46 | 
CCCCCCC(=O)N[C@H]1[C@H](O[C@H]2CC[C@]3(C)[C@H]4CC=C5[C@@H]6CC(C)(C)CC[C@]6(C(=O)O)CC[C@@]5(C)[C@]4(C)CC[C@H]3C2(C)C)O[C@H](CO)[C@H](O)[C@@H]1O | > 30 | > 30 | 2.69 | 
CC(=O)N[C@H]1[C@H](O[C@H]2CC[C@]3(C)[C@H]4CC=C5[C@@H]6CC(C)(C)CC[C@]6(C(=O)O)CC[C@@]5(C)[C@]4(C)CC[C@H]3C2(C)C)O[C@H](CO)[C@H](O)[C@@H]1O | 23.4 | 23.3 | 11.6 | 
C#CCCC(=O)N[C@H]1[C@H](O[C@H]2CC[C@]3(C)[C@H]4CC=C5[C@@H]6CC(C)(C)CC[C@]6(C(=O)O)CC[C@@]5(C)[C@]4(C)CC[C@H]3C2(C)C)O[C@H](CO)[C@@H](O)[C@@H]1O | > 30 | > 30 | 10.6 | Active
CCCCCC(=O)N[C@H]1[C@H](O[C@H]2CC[C@]3(C)[C@H]4CC=C5[C@@H]6CC(C)(C)CC[C@]6(C(=O)O)CC[C@@]5(C)[C@]4(C)CC[C@H]3C2(C)C)O[C@H](CO)[C@@H](O)[C@@H]1O | > 30 | > 30 | 5.82 | 
COC(=O)N[C@H]1[C@H](O[C@H]2CC[C@]3(C)[C@H]4CC=C5[C@@H]6CC(C)(C)CC[C@]6(C(=O)O)CC[C@@]5(C)[C@]4(C)CC[C@H]3C2(C)C)O[C@H](CO)[C@@H](O)[C@@H]1O | > 30 | > 30 | 11.4 | 
CCCCCCCCCOC(=O)N[C@H]1[C@H](O[C@H]2CC[C@]3(C)[C@H]4CC=C5[C@@H]6CC(C)(C)CC[C@]6(C(=O)O)CC[C@@]5(C)[C@]4(C)CC[C@H]3C2(C)C)O[C@H](CO)[C@@H](O)[C@@H]1O | 16.1 | 22 | 1.23 | 
CCCCCCOC(=O)N[C@H]1[C@H](O[C@H]2CC[C@]3(C)[C@H]4CC=C5[C@@H]6CC(C)(C)CC[C@]6(C(=O)O)CC[C@@]5(C)[C@]4(C)CC[C@H]3C2(C)C)O[C@H](CO)[C@@H](O)[C@@H]1O | 13.9 | 21.4 | 1.44 | 
CCCCCCCCNC(=O)N[C@H]1[C@H](O[C@H]2CC[C@]3(C)[C@H]4CC=C5[C@@H]6CC(C)(C)CC[C@]6(C(=O)O)CC[C@@]5(C)[C@]4(C)CC[C@H]3C2(C)C)O[C@H](CO)[C@@H](O)[C@@H]1O | > 30 | > 30 | 2.14 | 
CCC(=O)N[C@H]1[C@H](O[C@H]2CC[C@]3(C)[C@H]4CC=C5[C@@H]6CC(C)(C)CC[C@]6(C(=O)O)CC[C@@]5(C)[C@]4(C)CC[C@H]3C2(C)C)O[C@H](CO)[C@@H](O)[C@@H]1O | 11.9 | 16.4 | 6.83 | 
CC1(C)CC[C@]2(C(=O)O)CC[C@]3(C)C(=CC[C@@H]4[C@@]5(C)CC[C@H](O[C@@H]6O[C@H](CO)[C@@H](O)[C@H](O)[C@H]6N)C(C)(C)[C@@H]5CC[C@]43C)[C@@H]2C1 | 25 | > 30 | 2.65 | 
CCCCCCCCCC(=O)N[C@H]1[C@H](O[C@H]2CC[C@]3(C)[C@H]4CC=C5[C@@H]6CC(C)(C)CC[C@]6(C(=O)O)CC[C@@]5(C)[C@]4(C)CC[C@H]3C2(C)C)O[C@H](CO)[C@@H](O)[C@@H]1O | > 30 | > 30 | 1.4 | 
CCCC(=O)N[C@H]1[C@H](O[C@H]2CC[C@]3(C)[C@H]4CC=C5[C@@H]6CC(C)(C)CC[C@]6(C(=O)O)CC[C@@]5(C)[C@]4(C)CC[C@H]3C2(C)C)O[C@H](CO)[C@@H](O)[C@@H]1O | > 30 | > 30 | 2.48 | 
O=c1[nH]cc(F)c(=O)[nH]1 [FLUOROURACIL] | > 30 | 8.3 | > 30 | 
CCCCCCCCOC(=O)N[C@H]1[C@H](O[C@H]2CC[C@]3(C)[C@H]4CC=C5[C@@H]6CC(C)(C)CC[C@]6(C(=O)O)CC[C@@]5(C)[C@]4(C)CC[C@H]3C2(C)C)O[C@H](CO)[C@@H](O)[C@@H]1O | 15.4 | 20.3 | 1.42 | 
CCOC(=O)N[C@H]1[C@H](O[C@H]2CC[C@]3(C)[C@H]4CC=C5[C@@H]6CC(C)(C)CC[C@]6(C(=O)O)CC[C@@]5(C)[C@]4(C)CC[C@H]3C2(C)C)O[C@H](CO)[C@@H](O)[C@@H]1O | > 30 | > 30 | 12.5 | 
CCCOC(=O)N[C@H]1[C@H](O[C@H]2CC[C@]3(C)[C@H]4CC=C5[C@@H]6CC(C)(C)CC[C@]6(C(=O)O)CC[C@@]5(C)[C@]4(C)CC[C@H]3C2(C)C)O[C@H](CO)[C@@H](O)[C@@H]1O | > 30 | > 30 | 21.5 | 
CC1(C)CC[C@]2(C(=O)O)CC[C@]3(C)C(=CC[C@@H]4[C@@]5(C)CC[C@H](O)C(C)(C)[C@@H]5CC[C@]43C)[C@@H]2C1 [OLEANOLIC_ACID] | > 30 | > 30 | > 30 | 
CCCCCCCCCCCC(=O)N[C@H]1[C@H](O[C@H]2CC[C@]3(C)[C@H]4CC=C5[C@@H]6CC(C)(C)CC[C@]6(C(=O)O)CC[C@@]5(C)[C@]4(C)CC[C@H]3C2(C)C)O[C@H](CO)[C@@H](O)[C@@H]1O | 21.4 | > 30 | 1.57 | 
CCCCCCCCCCCCCC(=O)N[C@H]1[C@H](O[C@H]2CC[C@]3(C)[C@H]4CC=C5[C@@H]6CC(C)(C)CC[C@]6(C(=O)O)CC[C@@]5(C)[C@]4(C)CC[C@H]3C2(C)C)O[C@H](CO)[C@@H](O)[C@@H]1O | > 30 | > 30 | 10.7 | 
CC1(C)CC[C@]2(C(=O)O)CC[C@]3(C)C(=CC[C@@H]4[C@@]5(C)CC[C@H](O[C@@H]6O[C@H](CO)[C@@H](O)[C@H](O)[C@H]6NC(=O)CN=[N+]=[N-])C(C)(C)[C@@H]5CC[C@]43C)[C@@H]2C1 | 22.4 | 23.1 | 9.13 | Active
CCCCCCCCCCCCCCCC(=O)N[C@H]1[C@H](O[C@H]2CC[C@]3(C)[C@H]4CC=C5[C@@H]6CC(C)(C)CC[C@]6(C(=O)O)CC[C@@]5(C)[C@]4(C)CC[C@H]3C2(C)C)O[C@H](CO)[C@@H](O)[C@@H]1O | > 30 | > 30 | > 30 | 
CC[C@]1(O)C[C@H]2CN(CCc3c([nH]c4ccccc34)[C@@](C(=O)OC)(c3cc4c(cc3OC)N(C=O)[C@H]3[C@@](O)(C(=O)OC)[C@H](OC(C)=O)[C@]5(CC)C=CCN6CC[C@]43[C@@H]65)C2)C1 [VINCRISTINE] | > 0.025 |  | 0.0018 | 
CCCCOC(=O)N[C@H]1[C@H](O[C@H]2CC[C@]3(C)[C@H]4CC=C5[C@@H]6CC(C)(C)CC[C@]6(C(=O)O)CC[C@@]5(C)[C@]4(C)CC[C@H]3C2(C)C)O[C@H](CO)[C@@H](O)[C@@H]1O | 15 | 18.1 | 2.23 | 
CCCCCCCC(=O)N[C@H]1[C@H](O[C@H]2CC[C@]3(C)[C@H]4CC=C5[C@@H]6CC(C)(C)CC[C@]6(C(=O)O)CC[C@@]5(C)[C@]4(C)CC[C@H]3C2(C)C)O[C@H](CO)[C@@H](O)[C@@H]1O | 19.4 | 21.9 | 1.68 | 
CCCCCCCCCCCCCCCCCC(=O)N[C@H]1[C@H](O[C@H]2CC[C@]3(C)[C@H]4CC=C5[C@@H]6CC(C)(C)CC[C@]6(C(=O)O)CC[C@@]5(C)[C@]4(C)CC[C@H]3C2(C)C)O[C@H](CO)[C@@H](O)[C@@H]1O | > 30 | > 30 | > 30 | 
CCCCC(=O)N[C@H]1[C@H](O[C@H]2CC[C@]3(C)[C@H]4CC=C5[C@@H]6CC(C)(C)CC[C@]6(C(=O)O)CC[C@@]5(C)[C@]4(C)CC[C@H]3C2(C)C)O[C@H](CO)[C@@H](O)[C@@H]1O | 24 | 21.7 | 10.6 | 
